Measured values of several laboratories.
Compare with care: the assays were run in different laboratories.
Effect on: metabolic stability
Species: mouse
Matrix: liver microsomes

| SMILES | setting | microsomal CLint |
| --- | --- | --- |
| CCN(CC)CCNC(=O)c1c(C)[nH]c(/C=C2\C(=O)Nc3ccc(F)cc32)c1C |  | 41 µL/min/mg |
| O=c1c2c([nH]c3c(Oc4ccc(OC(F)(F)F)cc4)cccc13)CCCC2 | 1 µM, pH 7.4 | 8.33 µL/min/mg |
| CC1(C)NC(=O)N(c2ccc3c(c2)OC(F)(F)O3)C1=O |  | < 7 µL/min/mg |
| CONC(=O)c1cccc2c1cc(C)n2-c1nc2c(c(NCc3ccccc3)n1)CCCN2 | 1 µM, pH 7.4 | 619 µL/min/mg |
| O=c1c2c([nH]c3cc(OCc4ccc(OC(F)(F)F)cc4)ccc13)CCCC2 | 1 µM, pH 7.4 | 19.7 µL/min/mg |
| CC1(C)NC(=O)N(c2ccc(F)c(OC(F)(F)F)c2)C1=O |  | < 7 µL/min/mg |
| CCCN(CCC)CCNc1ccc2c(=O)c3c([nH]c2c1)CCCC3 | 1 µM, pH 7.4 | 81.9 µL/min/mg |
| CC1(C(F)F)NC(=O)N(c2ccc(F)c(C(F)(F)F)c2)C1=O (stereo not shown) |  | < 7 µL/min/mg |
| O=C(O)Cc1ccccc1Nc1c(Cl)cccc1Cl |  | 31.2 µL/min/mg |
| CCN(CC)CCOc1ccc2c(=O)c3c([nH]c2c1)CCCC3 | 1 µM, pH 7.4 | 17.7 µL/min/mg |
| CC1(C)NC(=O)N(c2ccc(F)c(Br)c2)C1=O |  | 8 µL/min/mg |
| CC(C)c1cc(C(=O)NCCN)c2cnn(C(C)C)c2n1 |  | < 9.6 µL/min/mg |
| O=c1c2ccc(Oc3ccc(OC(F)(F)F)cc3)cc2[nH]c2cc(Cl)c(F)cc12 | 1 µM, pH 7.4 | 1.84 µL/min/mg |
| Cc1[nH]c(C)c(S(=O)(=O)Nc2ccc(C(F)(F)F)c(Cl)c2Cl)c1C(=O)N1CCC(F)(F)C1 |  | 15.7 µL/min/mg |
| CCS(=O)(=O)N1CCC2(CC1)NC(=O)N(c1ccc(F)c(C(F)(F)F)c1)C2=O |  | < 7 µL/min/mg |
| CC(C)n1ncc2c(C(=O)NCC3(F)CNC3)cc(C3CC3)nc21 |  | 19.8 µL/min/mg |
| CC1(C)NC(=O)N(c2cc(C(F)(F)F)c(F)cc2C#N)C1=O |  | < 7 µL/min/mg |
| CC(C)n1ncc2c(C(=O)NCC(C)(C)N(C)C)cc(C3CC3)nc21 |  | 30.4 µL/min/mg |
| CCN(CC)CCCOc1ccc2c(=O)c3c([nH]c2c1)CCCC3 | 1 µM, pH 7.4 | 7.94 µL/min/mg |
